According to ChEMBL document CHEMBL1914416, “Discovery of pyridine-2-ones as novel class of multidrug resistance (MDR) modulators: first structure-activity relationships” (Bioorg Med Chem, 2011):

Assays:
[1] = biological target: T1, ATP-dependent translocase ABCB1 (Homo sapiens, UniProt P08183); test: Reversal of human MDR1-mediated rhodamine 123 uptake in mouse L5178Y cells assessed as fluorescence activity ratio at 10 mM by flow cytometry relative to non p-gp expressing parental cell line; type: cell-based; settings: in the assay text read “10 µM” for “10 mM”
T1 sequence (P08183 whole entry): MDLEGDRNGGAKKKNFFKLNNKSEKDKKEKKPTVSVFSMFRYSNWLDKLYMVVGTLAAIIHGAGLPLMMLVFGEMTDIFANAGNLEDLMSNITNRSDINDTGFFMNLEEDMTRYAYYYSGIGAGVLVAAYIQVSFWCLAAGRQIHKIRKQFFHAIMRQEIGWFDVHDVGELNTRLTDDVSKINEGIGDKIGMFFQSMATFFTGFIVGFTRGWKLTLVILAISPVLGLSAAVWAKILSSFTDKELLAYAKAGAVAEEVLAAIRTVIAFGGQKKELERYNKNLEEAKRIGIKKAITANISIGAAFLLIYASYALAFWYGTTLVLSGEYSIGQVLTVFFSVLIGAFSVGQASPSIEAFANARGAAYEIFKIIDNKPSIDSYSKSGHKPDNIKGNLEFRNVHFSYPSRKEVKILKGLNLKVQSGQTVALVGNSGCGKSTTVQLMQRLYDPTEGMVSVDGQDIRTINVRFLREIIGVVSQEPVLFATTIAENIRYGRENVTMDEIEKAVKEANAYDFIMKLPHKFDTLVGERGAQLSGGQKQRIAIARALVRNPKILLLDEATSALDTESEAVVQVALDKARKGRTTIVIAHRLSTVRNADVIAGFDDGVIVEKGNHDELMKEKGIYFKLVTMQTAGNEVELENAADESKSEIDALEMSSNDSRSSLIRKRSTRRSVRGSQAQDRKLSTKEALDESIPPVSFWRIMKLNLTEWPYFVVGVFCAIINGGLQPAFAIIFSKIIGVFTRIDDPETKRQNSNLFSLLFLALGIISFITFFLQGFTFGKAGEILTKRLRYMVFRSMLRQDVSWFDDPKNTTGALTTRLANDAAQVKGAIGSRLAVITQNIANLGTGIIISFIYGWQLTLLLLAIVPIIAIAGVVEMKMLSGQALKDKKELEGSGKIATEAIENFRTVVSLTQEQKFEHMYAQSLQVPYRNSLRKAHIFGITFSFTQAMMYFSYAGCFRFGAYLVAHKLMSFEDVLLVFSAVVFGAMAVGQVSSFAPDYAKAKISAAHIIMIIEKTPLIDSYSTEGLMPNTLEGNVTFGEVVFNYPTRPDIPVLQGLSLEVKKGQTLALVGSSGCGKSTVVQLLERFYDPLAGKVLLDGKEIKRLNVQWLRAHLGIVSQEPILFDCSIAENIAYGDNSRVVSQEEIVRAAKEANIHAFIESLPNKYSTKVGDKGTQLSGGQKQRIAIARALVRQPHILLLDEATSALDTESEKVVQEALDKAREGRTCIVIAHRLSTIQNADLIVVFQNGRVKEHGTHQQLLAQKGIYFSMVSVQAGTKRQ
Method in brief: (§1)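 Mouse T-lymphoma L5178Y parental and retrovirally transfected P-gp-expressing L5178Y mdr cells were grown in McCoy's 5A with 10% heat-inactivated horse serum and 2 mM L-glutamine; the mdr line was precultured with 60 ng/mL colchicine. Cells (2 × 10^6/mL, serum-free) were preincubated with inhibitor 10 min at rt, then given rhodamine 123 for 20 min at 37 °C. They were washed twice and resuspended in PBS. Uptake was read by flow cytometry (1 × 10^4 cells). FAR is the mdr/parental quotient, each corrected by inhibitor-free controls.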

[2] = biological target: T1, ATP-dependent translocase ABCB1; test: Reversal of human MDR1-mediated rhodamine 123 uptake in mouse L5178Y cells assessed as fluorescence activity ratio at 1 µM by flow cytometry relative to non p-gp expressing parental cell line
[3] = biological target: T1, ATP-dependent translocase ABCB1; test: Reversal of human MDR1-mediated rhodamine 123 uptake in mouse L5178Y cells assessed as fluorescence activity ratio at 20 umol by flow cytometry relative to non p-gp expressing parental cell line; type: cell-based; method in brief: as §1
L5178Y = test: Cytotoxicity against mouse L5178Y cells at 20 umol by flow cytometric analysis; type: cell-based

SMILES	Ratio [1]	Ratio [2]	Ratio [3]	Activity (L5178Y)
COC(=O)c1c(Cc2ccccc2)ccn(Cc2ccccc2)c1=O	1.68	1.09		
COC(=O)c1c(-c2ccccc2C)ccn(Cc2ccccc2)c1=O	1.51	1.1		
COC(=O)c1c(-c2ccc(C)cc2)ccn(Cc2ccccc2)c1=O	1.75	0.94		
COC(=O)c1c(-c2ccc(OC)cc2)ccn(Cc2ccccc2)c1=O	1.91	0.94		
O=C(OCc1ccccc1)c1c(-c2ccccc2)ccn(Cc2ccccc2)c1=O	2.59	1.22		
COc1ccc(CCN(C)CCCC(C#N)(c2ccc(OC)c(OC)c2)C(C)C)cc1OC (centres undefined) [VERAPAMIL]	2.94	0.89		

More lines, main results first:

Ratio [1]	Ratio [2]	Ratio [3]	SMILES	Activity (L5178Y)
1.74	1.06		COC(=O)c1c(-c2ccccc2)ccn(Cc2ccccc2)c1=O	
1.71	0.99		N#Cc1c(-c2ccccc2)ccn(Cc2ccccc2)c1=O	
1.63	1.06		N#Cc1c(Cc2ccccc2)ccn(Cc2ccccc2)c1=O	
1.83	1.05		Cc1ccccc1-c1ccn(Cc2ccccc2)c(=O)c1C#N	
1.56	0.98		Cc1ccc(-c2ccn(Cc3ccccc3)c(=O)c2C#N)cc1	
2.16	1.29	3.3	COc1ccccc1-c1ccn(Cc2ccccc2)c(=O)c1C#N	Non-toxic
1.35	1.05		COc1ccc(-c2ccn(Cc3ccccc3)c(=O)c2C#N)cc1	Non-toxic
